Results on 17 molecules are retold here after ChEMBL document CHEMBL1147411, “7-Hydroxynaphthalen-1-yl-urea and -amide antagonists of human vanilloid receptor 1” (Bioorg Med Chem Lett, 2004).

The target of assay [1] is T1, Transient receptor potential cation channel subfamily V member 1 (Homo sapiens, UniProt Q8NER1). Nature of the assay: Functional antagonistic activity against human vanilloid receptor subtype 1 in HEK293 cell […] as inhibition of agonist-induced increases in intracellular [Ca2+] levels. The assay is classed as cell-based. Summed up:
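Fluo-3/AM-loaded hVR1/HEK cells were read by FLIPR. Cells were incubated with compound, then challenged with capsaicin at a concentration giving ~80% maximal response. IC50 came from the inhibition of the capsaicin-induced Ca2+ rise.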

Assay [2] concerns the target T1, Transient receptor potential cation channel subfamily V member 1. The experiment in a line: Binding affinity towards cloned human vanilloid receptor subtype 1 in HEK293 cell membranes using [3H]RTX as radioligand. Summed up: (§1)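 Human VR1 stably expressed in HEK293 cells. Membranes were made by homogenizing, spinning at 3000 rpm for 10 min, and spinning the supernatant at 18,000 rpm for 20 min. Binding was 60 min at 37 °C with 0.3–0.6 nM [3H]-RTX in HEPES buffer pH 7.4. Samples were ice-cooled, given α-acid glycoprotein, centrifuged, and the pellet counted. Nonspecific binding used 200 nM unlabeled RTX. Percent inhibition calculated; Ki by Cheng–Prusoff.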

The target is the same in assay [3]. Nature of the assay: Increased [Ca2+] influx in HEK293 cell […] human vanilloid receptor subtype 1. The class given is functional, cell-based. Summed up: (§2)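 hVR1/HEK cells on poly-D-lysine-coated plates were loaded with Fluo-3/AM for 1 h after 2 days. Cells received single compound concentrations, and intracellular Ca2+ was read by FLIPR for 3 min. Capsaicin was then added at […] final to fully activate VR1.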

Assay [4] shares this target. Nature of the assay: Increased [Ca2+] influx in HEK293 cell […] human vanilloid receptor subtype 1 (inactive). The assay is classed as functional, cell-based. Summed up:
as §2

Assay [5] has the same target. The experiment in a line: Displacement of [3H]-RTX binding to human vanilloid receptor subtype 1 expressed in HEK293 cell membranes (inactive). Summed up: as §1
In general terms: In a radioligand displacement assay an active substance lowers the binding of a labelled ligand.

The target is the same in assay [6]. The experiment in a line: Displacement of [3H]RTX binding to human vanilloid receptor subtype 1 expressed in HEK293 cell membranes at 10 uM. Summed up: as §1

T1 sequence (Q8NER1 whole entry): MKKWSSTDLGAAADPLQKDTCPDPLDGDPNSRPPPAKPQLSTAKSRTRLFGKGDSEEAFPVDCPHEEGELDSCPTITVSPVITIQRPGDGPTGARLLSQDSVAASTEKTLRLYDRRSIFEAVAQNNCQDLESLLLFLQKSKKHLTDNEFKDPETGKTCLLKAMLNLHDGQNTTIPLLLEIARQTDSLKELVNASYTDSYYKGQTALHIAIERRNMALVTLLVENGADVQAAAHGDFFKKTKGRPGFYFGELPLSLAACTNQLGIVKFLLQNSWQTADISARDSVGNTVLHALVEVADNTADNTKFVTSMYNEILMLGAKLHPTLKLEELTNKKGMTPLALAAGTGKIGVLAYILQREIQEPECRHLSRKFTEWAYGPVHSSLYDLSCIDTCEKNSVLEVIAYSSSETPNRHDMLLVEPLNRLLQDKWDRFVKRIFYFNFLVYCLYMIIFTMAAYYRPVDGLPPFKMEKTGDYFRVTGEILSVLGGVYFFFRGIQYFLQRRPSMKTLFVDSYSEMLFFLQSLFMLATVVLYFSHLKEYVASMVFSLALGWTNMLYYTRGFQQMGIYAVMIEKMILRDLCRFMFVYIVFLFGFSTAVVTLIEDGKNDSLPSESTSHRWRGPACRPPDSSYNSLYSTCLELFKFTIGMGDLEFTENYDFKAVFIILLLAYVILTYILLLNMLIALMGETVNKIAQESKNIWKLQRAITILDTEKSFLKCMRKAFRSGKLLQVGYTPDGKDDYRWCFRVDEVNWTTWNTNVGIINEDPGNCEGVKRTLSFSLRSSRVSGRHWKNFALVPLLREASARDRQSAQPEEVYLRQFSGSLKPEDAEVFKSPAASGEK

In assay [1], `O=C(NCc1ccc(OC(F)(F)F)cc1)Nc1cccc2ccc(O)cc12` gave an IC50 of 27 nM. The molecule further yielded an inhibition constant (Ki) in assay [2] of 1 nM.
`O=C(NCCSCc1cccc(C(F)(F)F)c1)N1CCSCC1` showed a half-maximal effective concentration (EC50) in assay [3] of 390 nM.
`O=C(CCc1ccc(Cl)c(Cl)c1)Nc1cccc2ccc(O)cc12`: the IC50 in assay [1] was 17 nM. In addition, the affinity in assay [2] corresponds to a Ki of 4.6 nM.
As for `O=C(NCc1ccc(Cl)c(Cl)c1)Nc1cccc2ccc(O)cc12`, the half-maximal inhibitory concentration (IC50) in assay [1] was found to be 15 nM. The same molecule showed a Ki in assay [2] of 2 nM.
Consider `O=C(NCc1ccccc1)Nc1cccc2ccc(O)cc12`, for which, in assay [1], the concentration for half-maximal inhibition (IC50) worked out at 45 nM.
Consider `CN(Cc1ccccc1)C(=O)Nc1cccc2ccc(O)cc12`, for which, in assay [4], the IC50 is above 10000 nM. The molecule also showed a Ki in assay [5] above 10000 nM.
In assay [1], `O=C(NCCc1ccc(Cl)c(Cl)c1)Nc1cccc2ccc(O)cc12` yielded a 50% inhibitory concentration (IC50) of 90 nM. In addition, the Ki in assay [2] is 1 nM.
As to `O=C(Nc1cccc2ccc(O)cc12)N(Cc1ccccc1)Cc1ccccc1`, the IC50 in assay [4] is above 10000 nM.
Turning to `O=C(NCc1ccc(C(F)(F)F)cc1)Nc1cccc2ccc(O)cc12`, in assay [1], the IC50 came to 4 nM. The same molecule displayed an inhibitory constant (Ki) in assay [2] of 1 nM.
The molecule `O=C(CCc1ccc(Cl)cc1)Nc1cccc2ccc(O)cc12` yielded an IC50 in assay [1] of 21 nM. This molecule also came in with a Ki in assay [2] of 9.8 nM.
Turning to `O=C(Nc1cccc2ccc(O)cc12)c1ccc(Cl)cc1`, the inhibition in assay [6] was 28%. In assay [1], the concentration for half-maximal inhibition (IC50) was 320 nM.
In assay [1], `O=C(Cc1ccc(Cl)c(Cl)c1)Nc1cccc2ccc(O)cc12` had an IC50 of 770 nM.
In turn, `Oc1cc2c(cc1O)CN(C(=S)NCCc1ccc(Cl)cc1)CCC2` [CAPSAZEPINE] gave an IC50 in assay [1] of 100 nM. Moreover, the affinity in assay [2] corresponds to a Ki of 120 nM.
For `O=C(NCc1cccc(C(F)(F)F)c1)Nc1cccc2ccc(O)cc12`, in assay [1], the half-inhibitory concentration (IC50) was determined as 26 nM. This molecule also gave an inhibitory constant (Ki) in assay [2] of 2.1 nM.
`O=C(NCc1ccc(F)c(F)c1)Nc1cccc2ccc(O)cc12`: the Ki in assay [2] was determined as 7 nM.
`O=C(Nc1cccc2ccc(O)cc12)Oc1ccccc1` came in with an IC50 in assay [1] of 6300 nM. Besides, in assay [5], the Ki was above 10000 nM.
In the case of `CC(NC(=O)Nc1cccc2ccc(O)cc12)c1ccc(C(F)(F)F)cc1` (stereo not drawn), the Ki in assay [2] was 4 nM.

The IC50 is the concentration that inhibits the measured activity by half. A lower IC50 goes with higher potency. As usually defined, the Ki is the equilibrium dissociation constant of an inhibitor or competing ligand from its target. Lower therefore signals higher affinity. As usually defined, the EC50 is the concentration at which the effect is half-maximal. A higher EC50 goes with a less potent agent. The term inhibition denotes the percentage by which the read-out fell short of the control. Read a low inhibition as little suppression.
